Results as given in ChEMBL document CHEMBL1765015, “Discovery of a potent and efficacious peptide derivative for δ/μ opioid agonist/neurokinin 1 antagonist activity with a 2',6'-dimethyl-L-tyrosine: in vitro, in vivo, and NMR-based structural studies” (J Med Chem, 2011).

Tests used:
Substance-P receptor [1] = target: Substance-P receptor (Rattus norvegicus, UniProt P14600); test: Displacement of [3H]substance P from rat NK1 receptor expressed in CHO cells; format: cell-based
Mu-type opioid receptor [2] = target: T1, Mu-type opioid receptor (Rattus norvegicus, UniProt P33535); test: Displacement of [3H]DAMGO from rat mu opioid receptor expressed in mouse HN9.10 cells; format: cell-based
[3] = target: Substance-P receptor (Cavia porcellus) (UniProt P30547); test: Antagonist activity at NK1 receptor in guinea pig ileum assessed as inhibition of substance P-induced muscle contraction; format: functional, tissue-based
[4] = target: T2, Delta-type opioid receptor (Homo sapiens, UniProt P41143); test: Displacement of [3H]DPDPE from human delta opioid receptor expressed in mouse HN9.10 cells; format: cell-based
Plasma = test: Metabolic stability in rat plasma after up to 6 hrs; format: ADME, cell-free
In short: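 DMSO stock diluted 1000-fold into rat plasma, giving 50 μg/mL final, and incubated at 37 °C. Aliquots taken at 1, 2, 4 and 6 h, proteins precipitated with acetonitrile, and remaining parent measured by HPLC. Three independent experiments, mean ± SD; half-life calculated.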

Substance-P receptor [5] = target: Substance-P receptor (Homo sapiens, UniProt P25103); test: Displacement of [3H]substance P from human NK1 receptor expressed in CHO cells; format: cell-based
[6] = target: T2, Delta-type opioid receptor; test: Agonist activity at human opioid delta receptor expressed in mouse HN9.10 cells assessed as [35S]GTPgammaS binding; format: functional, cell-based
In short: (§1)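 [35S]GTPγS binding on membranes of HN9.10 cells stably expressing human DOR or rat MOR, about 1 pmol receptor/mg membrane protein. logEC50 from non-linear regression of at least two independent experiments in duplicate; EC50 is the antilog. Emax given as percent stimulation.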

[7] = target: T2, Delta-type opioid receptor; test: Agonist activity at human opioid delta receptor expressed in mouse HN9.10 cells assessed as [35S]GTPgammaS binding relative to control; format: functional, cell-based; in short: as §1
[8] = target: Delta-type opioid receptor (Mus musculus, UniProt P32300); test: Agonist activity at delta opioid receptor in mouse vas deferens assessed as inhibition of electrically-stimulated muscle contraction; format: functional, tissue-based
Mu-type opioid receptor [9] = target: Mu-type opioid receptor (Cavia porcellus, UniProt P97266); test: Agonist activity at mu opioid receptor in guinea pig ileum assessed as inhibition of electrically-stimulated muscle contraction; format: functional, tissue-based
[10] = target: Mu-type opioid receptor (Rattus norvegicus) (UniProt P33535); test: Agonist activity at rat mu opioid receptor expressed in mouse HN9.10 cells assessed as [35S]GTPgammaS binding relative to control; format: functional, cell-based; in short: as §1
Mu-type opioid receptor [11] = target: T1, Mu-type opioid receptor; test: Agonist activity at rat mu opioid receptor expressed in mouse HN9.10 cells assessed as [35S]GTPgammaS binding; format: functional, cell-based
Rattus norvegicus = test: Antinociceptive activity in Sprague-Dawley rat assessed as time required to maximum activity on reduction in infrared heat-induced paw withdrawal latency at 10 ug administered intrathecally; format: functional
In short: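 Male Sprague-Dawley rats (200-225 g) fitted with a lumbar intrathecal catheter under ketamine/xylazine and given 5-7 days recovery. Dose of 10 μg in 5 μL i.t., followed by air bubble and saline flush. Radiant heat applied to left hind paw after 20 min acclimation, with 33.0 s cutoff. Baseline taken 30 min before dosing; […], mean ± SEM.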

Sequence of Delta-type opioid receptor (Mus musculus, UniProt P32300) (P32300 whole entry): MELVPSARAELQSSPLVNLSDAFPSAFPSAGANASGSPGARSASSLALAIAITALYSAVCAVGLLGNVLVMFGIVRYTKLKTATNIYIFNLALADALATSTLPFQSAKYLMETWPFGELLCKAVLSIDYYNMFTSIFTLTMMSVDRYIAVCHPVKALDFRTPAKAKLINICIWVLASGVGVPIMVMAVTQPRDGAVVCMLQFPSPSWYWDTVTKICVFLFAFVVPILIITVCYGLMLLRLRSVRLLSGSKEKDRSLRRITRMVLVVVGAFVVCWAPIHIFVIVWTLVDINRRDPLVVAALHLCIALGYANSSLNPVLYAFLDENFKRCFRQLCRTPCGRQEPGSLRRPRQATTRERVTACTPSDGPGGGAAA
T2 sequence (P41143 whole entry): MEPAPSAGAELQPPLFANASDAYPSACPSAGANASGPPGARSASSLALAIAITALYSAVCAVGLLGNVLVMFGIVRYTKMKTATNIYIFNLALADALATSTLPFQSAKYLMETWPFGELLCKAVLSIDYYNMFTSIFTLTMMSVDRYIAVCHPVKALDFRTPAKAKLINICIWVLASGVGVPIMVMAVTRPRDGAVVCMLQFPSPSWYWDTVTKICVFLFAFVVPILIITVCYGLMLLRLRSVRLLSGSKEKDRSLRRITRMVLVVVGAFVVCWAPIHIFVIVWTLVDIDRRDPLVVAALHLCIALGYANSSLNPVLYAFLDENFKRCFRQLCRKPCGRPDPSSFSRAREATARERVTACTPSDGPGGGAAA
Sequence of Substance-P receptor (Cavia porcellus) (P30547 whole entry): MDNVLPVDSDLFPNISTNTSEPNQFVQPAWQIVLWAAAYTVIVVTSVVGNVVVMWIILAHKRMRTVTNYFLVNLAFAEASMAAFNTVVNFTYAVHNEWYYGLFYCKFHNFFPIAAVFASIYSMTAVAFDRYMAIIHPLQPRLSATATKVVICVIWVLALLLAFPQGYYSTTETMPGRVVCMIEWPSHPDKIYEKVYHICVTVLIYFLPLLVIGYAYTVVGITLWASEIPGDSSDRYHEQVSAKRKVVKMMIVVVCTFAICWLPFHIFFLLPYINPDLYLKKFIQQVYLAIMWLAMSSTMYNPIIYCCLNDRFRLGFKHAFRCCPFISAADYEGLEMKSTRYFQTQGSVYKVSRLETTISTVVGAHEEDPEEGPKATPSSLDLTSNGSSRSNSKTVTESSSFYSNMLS
Sequence of Mu-type opioid receptor (Cavia porcellus, UniProt P97266) (P97266 whole entry): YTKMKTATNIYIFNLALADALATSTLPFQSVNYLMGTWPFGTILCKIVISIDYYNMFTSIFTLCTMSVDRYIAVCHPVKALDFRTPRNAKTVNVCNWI
Sequence of Substance-P receptor (Homo sapiens, UniProt P25103) (P25103 whole entry): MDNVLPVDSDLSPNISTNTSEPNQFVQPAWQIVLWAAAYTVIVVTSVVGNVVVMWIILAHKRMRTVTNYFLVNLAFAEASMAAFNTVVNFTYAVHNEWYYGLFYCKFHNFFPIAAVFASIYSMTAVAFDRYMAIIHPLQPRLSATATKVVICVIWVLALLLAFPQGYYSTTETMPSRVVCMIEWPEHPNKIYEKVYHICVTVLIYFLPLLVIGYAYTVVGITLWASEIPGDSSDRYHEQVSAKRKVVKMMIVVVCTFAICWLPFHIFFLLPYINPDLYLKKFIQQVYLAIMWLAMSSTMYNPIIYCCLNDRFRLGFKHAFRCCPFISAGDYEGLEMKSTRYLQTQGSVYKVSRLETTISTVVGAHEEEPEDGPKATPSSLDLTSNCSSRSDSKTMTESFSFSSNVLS
T1 sequence (P33535 whole entry): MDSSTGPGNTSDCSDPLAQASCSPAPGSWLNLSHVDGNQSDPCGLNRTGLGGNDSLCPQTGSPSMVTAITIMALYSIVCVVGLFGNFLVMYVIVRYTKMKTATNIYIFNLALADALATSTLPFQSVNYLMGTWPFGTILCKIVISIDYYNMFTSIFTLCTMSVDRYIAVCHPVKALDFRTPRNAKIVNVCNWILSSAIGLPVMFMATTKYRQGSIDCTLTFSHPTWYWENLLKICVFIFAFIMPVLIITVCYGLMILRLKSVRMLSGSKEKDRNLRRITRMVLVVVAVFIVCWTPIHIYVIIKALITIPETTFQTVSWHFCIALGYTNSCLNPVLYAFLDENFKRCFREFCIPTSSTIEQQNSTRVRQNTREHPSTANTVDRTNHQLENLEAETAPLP
Sequence of Substance-P receptor (Rattus norvegicus, UniProt P14600) (P14600 whole entry): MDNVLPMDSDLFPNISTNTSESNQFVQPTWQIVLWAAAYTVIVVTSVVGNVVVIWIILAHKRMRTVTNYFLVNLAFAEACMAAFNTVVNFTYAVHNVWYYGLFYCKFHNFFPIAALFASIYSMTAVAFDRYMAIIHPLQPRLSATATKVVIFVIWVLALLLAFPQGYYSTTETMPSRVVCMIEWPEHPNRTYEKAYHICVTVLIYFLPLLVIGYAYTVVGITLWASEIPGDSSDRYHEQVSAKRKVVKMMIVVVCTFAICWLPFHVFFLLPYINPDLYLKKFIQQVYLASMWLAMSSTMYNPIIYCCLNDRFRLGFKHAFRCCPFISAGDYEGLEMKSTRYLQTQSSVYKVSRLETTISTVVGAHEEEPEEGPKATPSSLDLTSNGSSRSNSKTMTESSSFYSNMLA
Sequence of Mu-type opioid receptor (Rattus norvegicus) (P33535 whole entry): as the sequence (P33535 whole entry) above

Row | SMILES | IC50 (Substance-P receptor [1]) [nM] | IC50 (Mu-type opioid receptor [2]) [nM] | Ke [3] [nM] | IC50 [4] [nM] | Stability (Plasma) | IC50 (Substance-P receptor [5]) [nM] | EC50 ([6]; read-out: pEC50 (converted)) [nM] | Ki (Substance-P receptor [1]) [nM] | Emax [7] [%] | IC50 [8] [nM] | IC50 (Mu-type opioid receptor [9]) [nM] | Emax [10] [%] | EC50 ([6]; read-out: EC50) [nM] | Ki (Substance-P receptor [5]) [nM] | Ki [4] [nM] | EC50 (Mu-type opioid receptor [11]; read-out: EC50) [nM] | EC50 (Mu-type opioid receptor [11]; read-out: pEC50 (converted)) [nM] | Time (Rattus norvegicus) [min]
1 | CSCC[C@H](NC(=O)[C@H](Cc1ccccc1)NC(=O)CNC(=O)[C@@H](C)NC(=O)[C@@H](N)Cc1c(C)cc(O)cc1C)C(=O)N1CCC[C@H]1C(=O)N[C@@H](CC(C)C)C(=O)N[C@@H](Cc1c[nH]c2ccccc12)C(=O)NCc1cc(C(F)(F)F)cc(C(F)(F)F)c1 | 5.13 | 4.27 | 7.5 | 0.38 | Stable | 0.0182 |  |  |  |  |  |  |  |  |  |  |  | 
2 | CCCC[C@H](NC(=O)[C@H](Cc1ccccc1)NC(=O)CNC(=O)[C@@H](C)NC(=O)[C@@H](N)Cc1c(C)cc(O)cc1C)C(=O)N1CCC[C@H]1C(=O)N[C@@H](CC(C)C)C(=O)N[C@@H](Cc1c[nH]c2ccccc12)C(=O)NCc1cc(C(F)(F)F)cc(C(F)(F)F)c1 |  |  | 13 | 24 |  | 0.166 | 0.126 |  |  |  |  |  |  |  |  |  |  | 
3 | CCCC[C@H](NC(=O)[C@H](Cc1ccccc1)NC(=O)CNC(=O)[C@@H](C)NC(=O)[C@@H](N)Cc1c(C)cc(O)cc1C)C(=O)N1CCC[C@H]1C(=O)N[C@@H](CC(C)C)C(=O)N[C@@H](Cc1c[nH]c2ccccc12)C(=O)NCc1cccc(C(F)(F)F)c1 | 389 |  | 14 | 8.51 |  | 2.19 | 0.437 | 140 | 50 | 8.7 | 22 | 17 | 0.2 | 1 |  |  |  | 
4 | CCCC[C@H](NC(=O)[C@H](Cc1ccccc1)NC(=O)CNC(=O)[C@@H](C)NC(=O)[C@@H](N)Cc1c(C)cc(O)cc1C)C(=O)N1CCC[C@H]1C(=O)N[C@@H](CC(C)C)C(=O)N[C@@H](Cc1c[nH]c2ccccc12)C(=O)NCc1ccc(OC)c(OC)c1 | 891 | 0.631 | 24 | 0.316 |  | 2 |  | 320 | 42 | 8.8 | 23 | 48 | 0.6 | 0.95 | 0.15 | 0.72 | 0.955 | 
5 | CN1CC[C@]23c4c5ccc(O)c4O[C@H]2[C@@H](O)C=C[C@H]3[C@H]1C5 [MORPHINE] |  |  |  |  |  |  |  |  |  |  |  |  |  |  |  |  |  | 20
6 | CCCC[C@H](NC(=O)[C@H](Cc1ccccc1)NC(=O)CNC(=O)[C@@H](C)NC(=O)[C@@H](N)Cc1c(C)cc(O)cc1C)C(=O)N1CCC[C@H]1C(=O)N[C@@H](CC(C)C)C(=O)N[C@@H](Cc1c[nH]c2ccccc12)C(=O)N(C)Cc1cc(C(F)(F)F)cc(C(F)(F)F)c1 | 30.9 | 3.31 | 6.1 | 0.977 |  | 0.468 | 7.08 |  | 49 | 14 | 110 |  | 2.3 |  |  | 8 |  | 
7 | CSCC[C@H](NC(=O)[C@H](Cc1ccccc1)NC(=O)CNC(=O)[C@@H](C)NC(=O)[C@@H](N)Cc1ccc(O)cc1)C(=O)N1CCC[C@H]1C(=O)N[C@@H](CC(C)C)C(=O)N[C@@H](Cc1c[nH]c2ccccc12)C(=O)NCc1cc(C(F)(F)F)cc(C(F)(F)F)c1 |  |  |  |  |  |  |  |  |  |  |  |  |  |  |  |  |  | 15
